Experimental data gathered from unrelated publications.
Protocols differ between the studies behind these lines.
HDAC8: Histone deacetylase 8 (HDAC8, Homo sapiens, UniProt Q9BY41)
ALOX5: Polyunsaturated fatty acid 5-lipoxygenase (ALOX5, Homo sapiens, UniProt P09917)
TACR2: Substance-K receptor (TACR2, Homo sapiens, UniProt P21452)

Structure (SMILES) | target | assay | test system | setting | inhibition
COc1ccc(Cc2nnc(NS(=O)(=O)c3cccc4ccccc34)s2)cc1 | Glutathione hydrolase 1 proenzyme (Homo sapiens, UniProt P19440) | enzyme activity in cells, inhibitor | NIH3T3 | 100 µM | 59%
CN(C)C1CCN(CC#Cc2nn(C3CCCC3)c3nc(NCc4ccccc4)ncc23)C1 (stereo not drawn) | G protein-coupled receptor kinase 4 (GRK4, Homo sapiens, UniProt P32298) | enzyme activity, inhibitor, FRET |  | 0.1 µM | 7%
O=c1cc(-c2ccc(O)c(O)c2)oc2cc(O)cc(O)c12 | HDAC8 | enzyme activity, inhibitor |  | 10 µM | 67.2%
CCOC(=O)C1=C(C)NC(c2ccccc2)=C(C(=O)OCc2ccccc2)C1C#Cc1ccccc1 (stereo not drawn) | Adenosine receptor A3 (Mus musculus, UniProt Q61618) | ligand displacement, radioligand |  | 10 µM, cell membranes | 32%
CCc1c(O)c(=S)ccn1CC | ALOX5 | enzyme activity, inhibitor, fluorescence |  | 1 mM | > 70%
N#Cc1cc(Cn2c(N3CCCC3)nc3ccccc32)ccc1F | 5-hydroxytryptamine receptor 1D (HTR1D, Homo sapiens, UniProt P28221) | cell-free assay |  | 10 µM | -36.9%
C/C=C(/C)C(=O)O[C@@H]1[C@H](OC(C)=O)c2c(ccc3ccc(=O)oc23)OC1(C)C | HDAC8 | enzyme activity, inhibitor |  | 10 µM | 40.9%
Cc1occ(O)c(=O)c1C(=O)O | ALOX5 | enzyme activity, inhibitor, fluorescence |  | 1 mM | > 70%
CC(=O)O[C@@H]1c2c(ccc3ccc(=O)oc23)OC(C)(C)[C@@H]1OC(=O)C1(C)OC1C (stereo partly drawn) | HDAC8 | enzyme activity, inhibitor |  | 10 µM | 43.5%
O=C(c1ccc(Cl)cc1)N(Cc1ccccc1)C1CCCCC1 | TACR2 | cell-free assay |  | 10 µM | 15%
CC(=O)OC1c2c(ccc3ccc(=O)oc23)OC(C)(C)C1OC(=O)C(C)(O)C(C)O (stereo not drawn) | HDAC8 | enzyme activity, inhibitor |  | 10 µM | 41.2%
Oc1cccc(Nc2nc(-c3ccc(F)cc3F)cs2)c1 | TACR2 | cell-free assay |  | 10 µM | 31.5%
O=c1c(O[C@@H]2O[C@H](CO)[C@@H](O)[C@H](O)[C@H]2O)c(-c2ccc(O)cc2)oc2cc(O)cc(O)c12 | HDAC8 | enzyme activity, inhibitor |  | 10 µM | 14.8%
O=c1occcc1O | ALOX5 | enzyme activity, inhibitor, fluorescence |  | 1 mM | > 70%
CCN1CCN(Cc2ccc(NC(=O)c3ccc(C)c(Oc4ccnc5[nH]ccc45)c3)cc2C(F)(F)F)CC1 | Mitogen-activated protein kinase kinase kinase 4 (MAP3K4, Homo sapiens, UniProt Q9Y6R4) | target engagement in cells, inhibitor, chemoproteomics | A-375 | 50 nM | -20.3%
